Shown is part of a subset that was picked to be rich in hits.
CHOP inhibitor: inhibitors of CHOP induction in ER stress response. CHO-K1 CHOP-promoter luciferase, tunicamycin-induced, 15-18 h. 3.8% of 220,000 active. inhibition, % at 10 µM;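 active = compounds that reduced the stress-induced luciferase reporter signal by more than about 70% of percent inhibition, limit read from the data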;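 note: 0% = tunicamycin plus vehicle and 100% = wells without tunicamycin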
Lmaj promast: inhibitors of Leishmania major promastigote growth | 9% of 200,000 active | Leishmania major promastigotes, resazurin fluorescence viability | inhibition, % at 10 µM | AID 1063; in the data active = inhibition above about 50%;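 note: promastigotes grown with compound for 44 hours at 28 °C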
UPR XBP1 act: adaptive UPR (XBP1) activation. CHO-XBP1 luciferase reporter, IRE1-XBP1 UPR activation, luminescence; percent of tunicamycin response, DMSO as zero. activation, % at 20 µM. 0.33% of 330,000 active. AID 463104;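 active = versus positive control, 20 µM dose yields 30% or more activation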;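 note: 100% = tunicamycin at 10 µg/mL and 0% = DMSO only wells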
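Material: CHO-XBP1 cells stably carrying IRE1-XBP1-driven luciferase reporter | Medium: F12 with 10% serum | Compound dosing: 20 µM single concentration, DMSO 1% | Incubation: Overnight seeding at 37 °C, 6 h compound treatment at 37 °C | Detection: Steady-Glo luminescence read | Read-out basis: % activation of reporter signal versus tunicamycin and DMSO controls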
Dynein cargo inh: blocks dynein driven cargo transport along microtubules | 3617.4 mouse cells, GR-EGFP nuclear translocation imaging; test concentration mostly 20 µM; stimulated with dexamethasone, 1 µM; active compounds read low | z-score, hits read low | 0.47% of 220,000 active | AID 1381;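 active = plate z-score of nuclear minus cytoplasmic receptor signal below a set negative limit, without overly bright fluorescence or cell loss, cut at about -3.5 in these data, passing the limit was not always enough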;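 note: z-score of nuclear minus cytoplasmic ring GR-EGFP intensity difference per well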
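Buffer or medium: tet-free, stripped-serum medium; reagent: dexamethasone at 1.0 µM final, 30 min; incubation: 48 h induction, 1 h compound, 30 min dex at 37 °C; measured by: formaldehyde fixation, Hoechst nuclear stain, 10x automated fluorescence imaging; read-out: nuclear-to-cytoplasmic GR-EGFP distribution per well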
UPR CHOP act: apoptotic UPR (CHOP) activation. activation, % at 10 µM. 0.34% of 330,000 active. CHO-CHOP luciferase reporter, luminescence; percent of tunicamycin response over DMSO baseline. AID 449763;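 active = at 10 µM dose, activation of 40% or more, normalized to positive control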;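 note: 100% = tunicamycin at 10 µg/mL and 0% = DMSO alone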
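Test system: CHO CHOP reporter cells. Input: 500 CHO-CHOP cells per well. Medium: F12 with 10% FBS. Technique: luciferase luminescence. Measure: percent activation relative to tunicamycin control. Dosing: 10 µM compound, 0.5% DMSO. Timing: 16-18 h cell attachment, then 6 h compound exposure, 37 °C.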
T cruzi inh: blocks replication of Trypanosoma cruzi; 1.4% of 300,000 active; inhibition, % (concentration not given with the values); T. cruzi beta-gal in NIH3T3, luminescence, 90 h; AID 1885;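 active = mean inhibition across valid replicates above about 55%, limit read from the data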;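 note: signal also drops with host cell toxicity which is not excluded here; 0% = plate median of DMSO wells and 100% = zero luminescence signal; higher percent means less beta-gal luminescence so fewer parasites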
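System: mouse NIH/3T3 fibroblasts infected with β-gal-expressing T. cruzi Tulahuen C4 / Input: NIH/3T3 cells, 5,000 per well / Buffer or medium: Low-serum DMEM with 2% FBS / Probe or stimulus: 5000 reporter trypomastigotes per well / Schedule: ≥90 h infection period, 3 h prior cell attachment / Measured by: GalScreen luminescence, 60 min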
* = called active by the depositor; . = not tested or not shown.

SMILES | CHOP inhibitor | Lmaj promast | UPR XBP1 act | Dynein cargo inh | UPR CHOP act | T cruzi inh
COc1ccc(OCc2nnc(SCC(=O)Nc3nnc(C4CC4)s3)n2C)cc1 | . | . | 2 | . | 1 | -13
CCOC(=O)c1cnc(SC)nc1Oc1cccc(NS(=O)(=O)c2ccccc2)c1 | -8 | 7 | -1 | 1.1 | 0 | 56*
CCOC(=O)c1c(C2COc3ccccc3O2)csc1N (configuration not stated) | 84* | 11 | 4 | -0.43 | -2 | -10
CCn1c(SCc2nc(-c3cccs3)no2)nnc1-c1c[nH]c2ccccc12 | 35 | 72* | -3 | -0.32 | 12 | 15
COc1ccc(/C=C/C(O)=C2/C(=O)N(C)C3(C)CC2c2ccccc2O3)cc1 (configuration not stated) | -67 | 80* | 0 | -1.1 | 2 | 31
Cc1cc(C)n(Cc2ccccc2)c(=O)c1S(=O)(=O)c1ccccc1 | 1 | -1 | -2 | 0.42 | -2 | -10
Clc1ccc2c(c1)Nc1ccccc1CC2 | . | . | 7 | . | 3 | 23
COc1ccc(S(=O)(=O)N2Cc3ccccc3CC2C(=O)Nc2ccc3c(c2)OCO3)cc1 (configuration not stated) | -40 | 19 | 0 | -0.86 | 7 | 2
CN1CCN(S(=O)(=O)c2ccc(NC(=O)Nc3cccc(Cl)c3)cc2)CC1 | 32 | 98* | -2 | -0.027 | -2 | -11
Cc1cccn2cc(-c3ccc(S(=O)(=O)N4CCCCC4)cc3)nc12 | 33 | 13 | -2 | 0.19 | 4 | 12
CCCS(=O)(=O)c1nc(S(=O)(=O)c2ccc(C)cc2)c(NCc2ccc3c(c2)OCO3)s1 | 25 | 62* | -2 | 0.17 | 0 | 18
CCOc1ccc(C(=O)n2cc(C(=O)OC)c3ccccc32)cc1 | . | . | 2 | . | 2 | -2
Cc1ccc2nc(-c3ccc(NS(C)(=O)=O)cc3)cc(-c3ccccc3)c2c1 | 78* | 7 | 3 | -0.52 | 1 | .
Cc1ccc(C)c(N2C(=O)c3cc(N4CCOCC4)c([N+](=O)[O-])cc3C2=O)c1 | 42 | 55* | -3 | 0.79 | -1 | -10
COc1ccc(C(=O)N2CCNC(=O)C2CC(=O)Nc2ccc(C)cc2)cc1 (configuration not stated) | 3 | 100* | -1 | 0.21 | 2 | -7
Cc1cccc(NC(=O)CSc2nnc(NC(=O)c3ccc(S(=O)(=O)N4CCOCC4)cc3)s2)c1C | 3 | 87* | -1 | 1.7 | 3 | -10
CCN(CC)S(=O)(=O)c1ccc2c(c1)c(=O)c(C(=O)NCc1ccco1)cn2C | 19 | 29 | -2 | -0.22 | 1 | -7
O=C1C(Cl)=C(N2CCCCC2)C(=O)N1Cc1ccccc1 | 96* | -2 | -2 | 1.1 | -1 | 13
Cn1nc(C(F)(F)F)c2cc(NC(=O)OCc3ccc(F)cc3)sc21 | 50 | -1 | -2 | 0.062 | 0 | 36
COc1ccc(NC(=O)c2cc3c(=O)n4ccccc4nc3n2C)cc1OC | 78* | 0 | 3 | -0.27 | 2 | 1
Cc1onc(-c2ccccc2Cl)c1C(=O)NNC(=O)c1cccc(F)c1 | . | . | 0 | . | 1 | -8
CCCCC(=O)N/N=C/c1ccc(Sc2cccc3cccnc23)o1 | 40 | 14 | 16 | -0.85 | 0 | 6
Cc1ccc(NC2CCCN(C(=O)CSc3ccncc3)C2)cc1C (configuration not stated) | . | . | -6 | . | 2 | 56*
O=C1CC(N2CCN(S(=O)(=O)c3ccccc3F)CC2)C(=O)N1c1ccccc1Cl (configuration not stated) | . | . | -2 | . | -2 | .
CCc1ccc(S(=O)(=O)N2CCN(C(=O)C3CCN(C(C)=O)CC3)CC2)cc1 | . | . | 1 | . | -1 | -2
SMILES | CHOP inhibitor | Lmaj promast | UPR XBP1 act | Dynein cargo inh | UPR CHOP act | T cruzi inh
CCN(CC)c1ccc2cc(-c3nnc(-c4ccc(Br)cc4)o3)c(=O)oc2c1 | . | -4 | . | -5.7* | . | .
CC(C)c1nc(SCC(=O)N2CCCc3ccccc32)c2c(=O)n(C)c(=O)n(C)c2n1 | 88* | 51* | -1 | 0.16 | 7 | 25
Cc1ccc(NC(=O)CSc2nnc(C)c(=O)n2N)c(C)c1 | -2 | -6 | -2 | 0.47 | 3 | 11
COCCNc1c(-c2cc3ccc(C)c(C)c3[nH]c2=O)nc2ccccn12 | -20 | 5 | 3 | 0.16 | 3 | 4
CCN(C(=O)Cn1cnc2c1c(=O)n(C)c(=O)n2C)C1CCS(=O)(=O)C1 (configuration not stated) | . | . | -3 | . | 2 | .
CCN(CC)CCOC(=O)c1ccc(NC(=O)/C=C/c2cccs2)cc1 | 50 | 69* | -3 | -0.15 | 2 | 31
CC(=O)N1CCC2(CC1)CC(=O)c1cc(Cl)ccc1O2 | . | . | 0 | . | 0 | -15
O=[N+]([O-])c1ccc(OCCN2CCNCC2)cc1 | -1 | 99* | -1 | -0.26 | -1 | 58*
COC(=O)c1cc2sccc2n1Cc1nc(-c2ccc(OC)cc2)oc1C | 44 | 100* | -3 | -1 | 0 | 30
N#Cc1c2ccc(OCC(=O)NCc3ccco3)cc2n2ccccc12 | . | . | 5 | . | -3 | -1
COC(=O)CSc1nnc([C@H](Cc2ccccc2)NC(=O)OC(C)(C)C)o1 | 40 | -2 | -1 | -0.08 | 0 | -4
CC(=O)c1ccc(Sc2ccccn2)c([N+](=O)[O-])c1 | 8 | . | 1 | 0.96 | 1 | 0
CCC(=O)NC(C)c1cc(Cl)c2cccnc2c1O (configuration not stated) | . | . | 2 | . | 0 | .
O=C(N/N=C/c1ccc([N+](=O)[O-])o1)c1cn(-c2ccccc2)nc1-c1ccccc1 | 95* | 97* | 0 | 0.41 | 2 | 60*
Cc1ccc(S(=O)(=O)N2Cc3ccccc3CC2C(=O)Nc2ccc3c(c2)OCO3)cc1 (configuration not stated) | 37 | 100* | 1 | -0.88 | 7 | 15
CC(/C=N/NC(=O)c1cc(-c2cccs2)[nH]n1)=C\c1ccccc1 | 91* | 0 | 7 | -0.54 | 0 | -14
c1ccc2[nH]c(NN=C3CCCCCC3)nc2c1 | -10 | 75* | 3 | 0.7 | 4 | -6
Cc1ccc(S(=O)(=O)Nc2ccc(O)c3ccccc23)c(C)c1 | . | . | . | . | . | 1
Cc1cccc(NS(=O)(=O)c2nnc(NC(=O)C3CCCCC3)s2)c1 | . | . | -4 | . | 0 | -4
Cc1ccc2c(c1)N(CC(=O)N1CCCCC1c1cccnc1)C(=O)CO2 (configuration not stated) | 13 | 77* | -1 | -1.2 | -1 | 61*
CCC(=O)Oc1ccc(C(=O)Nc2ccc3c(c2)C(=O)N(C2CCCCC2)C3=O)cc1 | 71* | 1 | 6 | 0.62 | 1 | 24
O=C(CCC1CCCC1)N1CCC(N2CCN(c3ccccc3)CC2)CC1 | 27 | 93* | -1 | 0.62 | 0 | 10
Cc1cc(C)c2[nH]c(=O)c(CN(CC3CCCO3)C(=O)c3cnccn3)cc2c1 (configuration not stated) | 8 | 4 | -4 | -0.53 | -1 | -3
COc1ccc(OCC(O)CN2C(=O)c3ccccc3C2=O)cc1 (configuration not stated) | . | . | -1 | . | 5 | -1
